Measurements as given in ChEMBL document CHEMBL3822407, “Design, synthesis and antiproliferative activity of novel 5-nitropyrimidine-2,4-diamine derivatives bearing alkyl acetate moiety” (Eur J Med Chem, 2016).
Values after ≈ are worked out from the molar mass of the structure shown.

What was measured:
MDA-MB-231 = assay: Antiproliferative activity against human MDA-MB-231 cells after 48 hrs by MTT assay; format: functional, cell-based; details: MDA-MB-231, 48 h
In short: (§1)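 Cells kept in DMEM with 10% FBS and plated at 5 × 10³ per well, then allowed 24 h to attach at 37 °C. Compounds were dissolved as 20 mM DMSO stocks, diluted in medium to a range of concentrations, and applied for 48 h at 37 °C under 5% CO2, with 0.1% DMSO as control. MTT was added for 4 h, formazan dissolved in DMSO, and A570 read. IC50 is the mean of three independent experiments run in quadruplicate.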

A549 = assay: Antiproliferative activity against human A549 cells after 48 hrs by MTT assay; format: functional, cell-based; details: A549, 48 h; in short: as §1
HepG2 [1] = assay: Antiproliferative activity against human HepG2 cells after 48 hrs by MTT assay; format: functional, cell-based; details: HepG2, 48 h; in short: as §1
MCF7 = assay: Antiproliferative activity against human MCF7 cells after 48 hrs by MTT assay; format: functional, cell-based; details: MCF7, 48 h; in short: as §1
HepG2 [2] = assay: Potency index, ratio of fluorouracil IC50 to compound IC50 for human HepG2 cells; format: functional
[3] = Solubility in water at pH 6.4; format: physicochemical
[4] = Solubility in water at pH 1; format: physicochemical
HepG2 [5] = assay: Cell cycle arrest in human HepG2 cells assessed as accumulation at subG1 phase at 1 uM after 48 hrs by propidium iodide staining based flow cytometry (reference value: 2.09%); format: functional
In short: (§2)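 HepG2 cells grown to about 70% confluence and exposed to […] of compound for 48 h. Cells were then trypsinized, washed in PBS and fixed overnight in ice-cold 70% ethanol. They were treated with RNase (50, final) at 37 °C for 30 min, stained with propidium iodide (50, final), and phase distribution was measured by flow cytometry.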

HepG2 [6] = assay: Cell cycle arrest in human HepG2 cells assessed as accumulation at subG1 phase at 5 uM after 48 hrs by propidium iodide staining based flow cytometry (reference value: 2.09%); format: functional; in short: as §2
HepG2 [7] = assay: Cell cycle arrest in human HepG2 cells assessed as accumulation at subG1 phase at 10 uM after 48 hrs by propidium iodide staining based flow cytometry (reference value: 2.09%); format: functional; in short: as §2
HepG2 [8] = assay: Cell cycle arrest in human HepG2 cells assessed as accumulation at subG1 phase at 20 uM after 48 hrs by propidium iodide staining based flow cytometry (reference value: 2.09%); format: functional; in short: as §2
HepG2 [9] = assay: Cell cycle arrest in human HepG2 cells assessed as accumulation at G0/G1 phase at 1 uM after 48 hrs by propidium iodide staining based flow cytometry (reference value: 44.28%); format: functional; in short: as §2
HepG2 [10] = assay: Cell cycle arrest in human HepG2 cells assessed as accumulation at G0/G1 phase at 5 uM after 48 hrs by propidium iodide staining based flow cytometry (reference value: 44.28%); format: functional; in short: as §2
HepG2 [11] = assay: Cell cycle arrest in human HepG2 cells assessed as accumulation at G0/G1 phase at 10 uM after 48 hrs by propidium iodide staining based flow cytometry (reference value: 44.28%); format: functional; in short: as §2
HepG2 [12] = assay: Cell cycle arrest in human HepG2 cells assessed as accumulation at G0/G1 phase at 20 uM after 48 hrs by propidium iodide staining based flow cytometry (reference value: 44.28%); format: functional; in short: as §2
HepG2 [13] = assay: Cell cycle arrest in human HepG2 cells assessed as accumulation at S phase at 1 uM after 48 hrs by propidium iodide staining based flow cytometry (reference value: 28.95%); format: functional; in short: as §2
HepG2 [14] = assay: Cell cycle arrest in human HepG2 cells assessed as accumulation at S phase at 5 uM after 48 hrs by propidium iodide staining based flow cytometry (reference value: 28.95%); format: functional; in short: as §2
HepG2 [15] = assay: Cell cycle arrest in human HepG2 cells assessed as accumulation at S phase at 10 uM after 48 hrs by propidium iodide staining based flow cytometry (reference value: 28.95%); format: functional; in short: as §2
HepG2 [16] = assay: Cell cycle arrest in human HepG2 cells assessed as accumulation at S phase at 20 uM after 48 hrs by propidium iodide staining based flow cytometry (reference value: 28.95%); format: functional; in short: as §2
HepG2 [17] = assay: Cell cycle arrest in human HepG2 cells assessed as accumulation at G2/M phase at 1 uM after 48 hrs by propidium iodide staining based flow cytometry (reference value: 21.54%); format: functional; in short: as §2
HepG2 [18] = assay: Cell cycle arrest in human HepG2 cells assessed as accumulation at G2/M phase at 5 uM after 48 hrs by propidium iodide staining based flow cytometry (reference value: 21.54%); format: functional; in short: as §2
HepG2 [19] = assay: Cell cycle arrest in human HepG2 cells assessed as accumulation at G2/M phase at 10 uM after 48 hrs by propidium iodide staining based flow cytometry (reference value: 21.54%); format: functional; in short: as §2
HepG2 [20] = assay: Cell cycle arrest in human HepG2 cells assessed as accumulation at G2/M phase at 20 uM after 48 hrs by propidium iodide staining based flow cytometry (reference value: 21.54%); format: functional; in short: as §2
HepG2 [21] = assay: Cell cycle arrest in human HepG2 cells assessed as accumulation at G2/M phase after 48 hrs by propidium iodide staining based flow cytometry; format: functional; in short: as §2

Structure (SMILES)	IC50 (MDA-MB-231)	IC50 (A549)	IC50 (HepG2 [1])	IC50 (MCF7)	further results
CCOC(=O)CN(Cc1ccccc1)c1nc(Nc2ccc(Cl)cc2)ncc1[N+](=O)[O-]	34.4 µM	> 100 µM	30.9 µM	> 100 µM	
O=c1[nH]cc(F)c(=O)[nH]1 [FLUOROURACIL]				30.4 µM	
COC(=O)CN(C)c1nc(NC2CCN(S(C)(=O)=O)CC2)ncc1[N+](=O)[O-]	59.6 µM	> 100 µM	> 100 µM	> 100 µM	
CCOC(=O)CN(Cc1ccccc1)c1nc(Nc2cccc(OC)c2)ncc1[N+](=O)[O-]	47.2 µM	> 100 µM	27.6 µM	> 100 µM	
CCOC(=O)CN(Cc1ccccc1)c1nc(NCCc2ccccc2)ncc1[N+](=O)[O-]	22.3 µM	87.3 µM	10.4 µM	21 µM	Ratio IC50 (HepG2 [2]): 3; solubility [3]: 3 µg/mL (≈ 6.89 µM); solubility [4]: 80.5 µg/mL (≈ 185 µM); Activity (HepG2 [5]): 5.08%; Activity (HepG2 [6]): 3.85%; Activity (HepG2 [7]): 4.8%; Activity (HepG2 [8]): 4.91%; Activity (HepG2 [9]): 34.03%; Activity (HepG2 [10]): 31.26%; Activity (HepG2 [11]): 30.91%; Activity (HepG2 [12]): 29.86%; Activity (HepG2 [13]): 28.08%; Activity (HepG2 [14]): 28.28%; Activity (HepG2 [15]): 27.02%; Activity (HepG2 [16]): 25.75%; Activity (HepG2 [17]): 25.46%; Activity (HepG2 [18]): 30.83%; Activity (HepG2 [19]): 31.94%; Activity (HepG2 [20]): 36.85%; Activity (HepG2 [21]): Dose-dependent effect
CCOC(=O)CNc1nc(Nc2ccc(OC)cc2)ncc1[N+](=O)[O-]	32.6 µM	> 100 µM	> 100 µM	> 100 µM	
CCOC(=O)CNc1ncc([N+](=O)[O-])c(N(CC(=O)OCC)Cc2ccccc2)n1	92.5 µM	> 100 µM	44.5 µM	> 100 µM	
CCOC(=O)CNc1nc(Nc2ccccc2)ncc1[N+](=O)[O-]	54.3 µM	> 100 µM	> 100 µM	> 100 µM	
CCOC(=O)CN(Cc1ccccc1)c1nc(NCc2cccc(OC)c2)ncc1[N+](=O)[O-]	80.7 µM	> 100 µM	33.6 µM	57.4 µM	
CCOC(=O)CN(Cc1ccccc1)c1nc(NCc2ccccc2)ncc1[N+](=O)[O-]	82.4 µM	> 100 µM	20.9 µM	> 100 µM	
CCOC(=O)CN(Cc1ccccc1)c1nc(NC2CCN(S(C)(=O)=O)CC2)ncc1[N+](=O)[O-]	75.8 µM	> 100 µM	57.1 µM	> 100 µM	
CCOC(=O)CNc1nc(Nc2ccc(Cl)cc2)ncc1[N+](=O)[O-]	55.5 µM	> 100 µM	> 100 µM	> 100 µM	
CCOC(=O)CNc1nc(NCc2ccccc2)ncc1[N+](=O)[O-]	22.3 µM	74.4 µM	> 100 µM	52.4 µM	
COC(=O)CN(C)c1nc(NCc2ccccc2)ncc1[N+](=O)[O-]	61.1 µM	79.4 µM	> 100 µM	85.9 µM	
CCOC(=O)CNc1nc(NC2CCN(S(C)(=O)=O)CC2)ncc1[N+](=O)[O-]	80.7 µM	> 100 µM	> 100 µM	> 100 µM	
CCOC(=O)CNc1nc(Nc2cccc(OC)c2)ncc1[N+](=O)[O-]	31.3 µM	36.1 µM	> 100 µM	35.8 µM	
CCOC(=O)CN(Cc1ccccc1)c1nc(Nc2cc(OC)c(OC)c(OC)c2)ncc1[N+](=O)[O-]	40.4 µM	> 100 µM	37.8 µM	> 100 µM	
COC(=O)CN(C)c1nc(Nc2ccc(Cl)cc2)ncc1[N+](=O)[O-]	21.2 µM	23.5 µM	49.8 µM	60.7 µM	
COC(=O)CN(C)c1nc(Nc2cccc(OC)c2)ncc1[N+](=O)[O-]	58 µM	31.9 µM	73.4 µM	93.7 µM	
CCOC(=O)CN(Cc1ccccc1)c1nc(Nc2ccccc2)ncc1[N+](=O)[O-]	> 100 µM	> 100 µM	44.4 µM	> 100 µM	
COC(=O)CN(C)c1nc(Nc2ccccc2)ncc1[N+](=O)[O-]	> 100 µM	> 100 µM	> 100 µM	> 100 µM	
CCOC(=O)CNc1nc(NCCc2ccccc2)ncc1[N+](=O)[O-]	21.9 µM	48.2 µM	71.1 µM	> 100 µM	
COC(=O)CN(C)c1nc(NCCc2ccccc2)ncc1[N+](=O)[O-]	44.8 µM	37 µM	86.7 µM	32.5 µM	
COC(=O)CN(C)c1nc(Nc2cc(OC)c(OC)c(OC)c2)ncc1[N+](=O)[O-]	25.9 µM	> 100 µM	26.2 µM	42 µM	
